# Assay results as given in ChEMBL document CHEMBL1136727, “Regioselective covalent modification of hemoglobin in search of antisickling agents” (J Med Chem, 2003).
# Several values for one entry are separate records, joined by “and”; a condition that tells them apart may be missing. Equal values may be shown once.
# Experiments:
# [1] = biological target: T1, Hemoglobin HbA (Homo sapiens) (UniProt P69905+P68871); assay: Affinity towards oxygen by hemoglobin after modification by compound; format: functional
# T1 sequence (P68871 2-147 partner limits assumed): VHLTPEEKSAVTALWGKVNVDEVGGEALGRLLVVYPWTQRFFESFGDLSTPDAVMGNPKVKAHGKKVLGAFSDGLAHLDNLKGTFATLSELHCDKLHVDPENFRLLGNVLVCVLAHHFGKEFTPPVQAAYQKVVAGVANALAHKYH
# T1 sequence (P69905 2-142 limits assumed): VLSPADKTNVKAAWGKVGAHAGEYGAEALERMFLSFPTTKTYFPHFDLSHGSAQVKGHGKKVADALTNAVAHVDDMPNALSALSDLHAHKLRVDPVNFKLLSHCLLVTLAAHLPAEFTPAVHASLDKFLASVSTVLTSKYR
# [2] = biological target: T1, Hemoglobin HbA (Homo sapiens); assay: Inhibition of sickle hemoglobin aggregation using standard saturation solubility (CSAT) assay; format: functional
# Summary of the method: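 Saturation solubility (Csat) of deoxy HbS or inhibitor-modified HbS in 50 mM phosphate, pH 7.0. CO is removed by photodissociation under oxygen. HbSO2 at 35 g/dL is deoxygenated on ice with 0.9 M sodium dithionite solution, then centrifuged 1 h at 30 °C. Supernatant Hb is measured spectrophotometrically, and activity is expressed as the solubility increase over the unmodified HbS control.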
# [3] = biological target: T1, Hemoglobin HbA (Homo sapiens); assay: Ratio of compound modified hemoglobin aggregation […]; format: functional
# [4] = biological target: Hemoglobin subunit alpha (Homo sapiens) (UniProt P69905); assay: Percent modification of human hemoglobin alpha (100 uM) after 3h of incubation
# Chain of Hemoglobin subunit alpha (Homo sapiens) (P69905 whole entry): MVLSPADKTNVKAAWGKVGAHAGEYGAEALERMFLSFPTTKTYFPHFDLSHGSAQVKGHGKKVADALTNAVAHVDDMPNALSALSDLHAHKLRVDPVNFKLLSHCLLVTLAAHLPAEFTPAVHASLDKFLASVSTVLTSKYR
# Summary of the method: (§1)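 HbA·CO at 100 μM final (tetramer) reacted with isothiocyanate at a 2:1 compound:Hb molar ratio in 50 mM ammonium acetate, pH 7.3, with 2% DMSO or buffer alone, for 3 h at 37 °C. An aliquot was diluted in acetonitrile/water with 0.2% formic acid and analysed by electrospray MS to give percent modified α- and β-subunit. Some compounds were run in triplicate.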
# [5] = biological target: Hemoglobin subunit beta (Homo sapiens) (UniProt P68871); assay: Percent modification of human Hemoglobin beta (100 uM) after 3h of incubation; summary of the method: as §1
# Chain of Hemoglobin subunit beta (Homo sapiens) (P68871 2-147 limits assumed): as the sequence (P68871 2-147 partner limits assumed) above
# [6] = biological target: Hemoglobin subunit alpha (Homo sapiens) (UniProt P69905); assay: Percent modification of human Hemoglobin alpha (100 uM) after 3h of incubation; summary of the method: as §1
# [7] = biological target: Hemoglobin subunit alpha (Homo sapiens) (UniProt P69905); assay: Percent modification of alpha-subunit of human hemoglobin (100 uM) after 3h of incubation; summary of the method: as §1
Modification [4],Modification [5],Compound,Co [1],Csat [2],Csat/Co [3],Modification [6] [%],Modification [7] [%]
–,–,N#CSCCN1CCCCC1,16.8 g/dL and 16.4 g/dL and 16.5 g/dL,20.9 g/dL and 20.1 g/dL and 20.5 g/dL,1.24 (2×) and 1.23,–,–
–,–,CCN(CC)CCSC#N,17 g/dL and 16.2 g/dL and 16.5 g/dL,21 g/dL and 19.8 g/dL and 20.1 g/dL,1.24 and 1.22 (2×),–,–
–,–,CCN(CC)CCCCCSC#N,15.9 g/dL and 15 g/dL and 15.1 g/dL,21.1 g dl-1 and 20.4 g dl-1 (2×),1.33 and 1.36 and 1.35,–,–
7%,24%,N#CSCCc1c[nH]c2ccccc12,–,–,–,–,–
–,–,CN(C)CCCCCSC#N,15.9 g/dL and 15 g/dL and 15.1 g/dL,21.3 g/dL and 20.2 g/dL and 20.7 g/dL,1.34 and 1.35 and 1.37,–,–
6%,58%,N#CSCc1ccncc1,–,–,–,–,–
–,–,CCN(CC)CCCCSC#N,15.9 g/dL and 15 g/dL and 15.1 g/dL,20.7 g/dL and 19.1 g/dL and 19.7 g/dL,1.3 (2×) and 1.27,–,–
–,8%,N#CSc1ccc(O)cc1,–,–,–,51,–
–,–,CN(C)CCCCSC#N,15.3 g/dL and 15.6 g/dL and 15.1 g/dL,18.8 g dl-1 and 19.1 g dl-1 (2×),1.23 and 1.22 and 1.27,–,–
35%,3%,N#CSc1ccc(C(=O)O)c(O)c1,–,–,–,–,–
0%,18%,N#CSC1CCC(O)CC1 (stereo not given),–,–,–,–,–
42%,13%,N#CSc1ccc(CC(=O)O)cc1,–,–,–,–,–
0%,24%,N#CSCCCN1CCCC1=O,–,–,–,–,–
–,–,N#CSCCCCCO,17 g/dL,18.8 g/dL,1.11,–,–
36% and 42%,17% and 16% and 15%,CCN(CC)CCNC(=O)c1ccc(SC#N)cc1,–,–,–,40,–

Compound,Modification [4],Modification [5],Co [1],Csat [2],Csat/Co [3],Modification [6] [%],Modification [7] [%]
CN(C)c1ccc(SC#N)cc1,–,10%,17 g/dL,18.2 g/dL,1.07,48,–
N#CSc1ccc(CCO)cc1,72%,8% and 9% (2×),17 g/dL,18.7 g/dL,1.1,66,72
N#CCCSC#N,10%,21%,16.1 g/dL and 16.3 g/dL and 16.2 g/dL,17.4 g/dL and 17.8 g/dL and 17.7 g/dL,1.08 and 1.1 and 1.09,–,–
CCN(CC)CCCSC#N,0%,37%,16.1 g/dL and 16.3 g/dL and 16.2 g/dL,19.9 g/dL and 19.6 g/dL and 19.7 g/dL,1.24 and 1.2 and 1.22,–,–
COC(CSC#N)OC,11%,33%,17 g/dL and 16.2 g/dL and 16.5 g/dL,18.2 g/dL and 17.4 g/dL and 17.3 g/dL,1.07 (2×) and 1.04,–,–
N#CSCCCn1ccnc1,7%,13%,17 g/dL and 16.2 g/dL and 16.5 g/dL,20.6 g/dL and 18.6 g/dL and 19.6 g/dL,1.21 and 1.15 and 1.18,–,–
